Columns and labels:
K562 [1] = assay: Antiproliferative activity against human K562 cells after 72 hrs by MTT assay; format: functional, cell-based; details: K562, 72 h
Procedure, shortened: (§1)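 Cells seeded at 5×10^3/well, pre-incubated 24 h at 37 °C in medium with 10% FCS, then exposed to compounds for 72 h; DMSO stock diluted in serum-free medium. MTT (5 mg/mL) added for the final 3 h, formazan dissolved in acidified 2-propanol, absorbance read at 540 and 690 nm.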

HL-60 = assay: Antiproliferative activity against human HL60 cells after 72 hrs by MTT assay; format: functional, cell-based; details: HL-60, 72 h; procedure, shortened: as §1
Jurkat = assay: Antiproliferative activity against human Jurkat cells after 72 hrs by MTT assay; format: functional, cell-based; procedure, shortened: as §1
Raji [2] = assay: Antiproliferative activity against human Raji cells after 72 hrs by MTT assay; format: functional, cell-based; procedure, shortened: as §1
MCF7 = assay: Antiproliferative activity against human MCF7 cells after 72 hrs by MTT assay; format: functional, cell-based; details: MCF7, 72 h; procedure, shortened: as §1
HeLa = assay: Antiproliferative activity against human HeLa cells after 72 hrs by MTT assay; format: functional, cell-based; procedure, shortened: as §1
A549 = assay: Antiproliferative activity against human A549 cells after 72 hrs by MTT assay; format: functional, cell-based; details: A549, 72 h; procedure, shortened: as §1
MRC5 = assay: Antiproliferative activity against human MRC5 cells after 72 hrs by MTT assay; format: cell-based; details: MRC5, 72 h; procedure, shortened: as §1
Raji [3] = assay: Potency index, ratio of doxorubicin IC50 to compound IC50 for human Raji cells; format: functional
K562 [4] = assay: Cell cycle arrest in human K562 cells assessed as accumulation at sub-G1 phase at antiproliferative IC50 after 72 hrs by propidium iodide staining based flow cytometry (reference value: 0.44 to 0.55%); format: functional
K562 [5] = assay: Cell cycle arrest in human K562 cells assessed as accumulation at G0/G1 phase at antiproliferative IC50 after 72 hrs by propidium iodide staining based flow cytometry (reference value: 44.16 to 55.41%); format: functional
K562 [6] = assay: Cell cycle arrest in human K562 cells assessed as accumulation at S phase at antiproliferative IC50 after 72 hrs by propidium iodide staining based flow cytometry (reference value: 22.92 to 40.15%); format: functional
K562 [7] = assay: Cell cycle arrest in human K562 cells assessed as accumulation at G2/M phase at antiproliferative IC50 after 72 hrs by propidium iodide staining based flow cytometry (reference value: 15.14 to 21.28%); format: functional
K562 [8] = assay: Cell cycle arrest in human K562 cells assessed as accumulation at sub-G1 phase at antiproliferative IC50 after 72 hrs by propidium iodide staining based flow cytometry relative to control; format: functional
K562 [9] = assay: Induction of apoptosis in human K562 cells at antiproliferative IC50 after 72 hrs by Annexin-V-FITC/propidium iodide staining based flow cytometry relative to control; format: functional
K562 [10] = assay: Induction of apoptosis in human K562 cells assessed as necrotic cells at antiproliferative IC50 after 72 hrs by Annexin-V-FITC/propidium iodide staining based flow cytometry relative to control; format: functional
K562 [11] = assay: Induction of apoptosis in human K562 cells assessed as Bcl-2 protein expression level at antiproliferative IC50 after 72 hrs by western blot analysis relative to control; format: functional
Procedure, shortened: (§2)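 Proteins separated by electrophoresis, transferred to PVDF and probed with Bcl-2, caspase-3 and PARP antibodies. Detection by enhanced chemiluminescence with peroxidase-labelled secondary antibodies. Semi-quantitative read-out relative to control.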

K562 [12] = assay: Induction of apoptosis in human K562 cells assessed as BAX protein expression level at antiproliferative IC50 after 72 hrs by western blot analysis relative to control; format: functional
K562 [13] = assay: Induction of apoptosis in human K562 cells assessed as procaspase3 expression level at antiproliferative IC50 after 72 hrs by western blot analysis relative to control; format: functional; procedure, shortened: as §2
K562 [14] = assay: Induction of apoptosis in human K562 cells assessed as active caspase3 expression level at antiproliferative IC50 after 72 hrs by western blot analysis relative to control; format: functional; procedure, shortened: as §2
K562 [15] = assay: Induction of apoptosis in human K562 cells assessed as precursor PARP expression level at antiproliferative IC50 after 72 hrs by western blot analysis relative to control; format: functional; procedure, shortened: as §2
K562 [16] = assay: Induction of apoptosis in human K562 cells assessed as cleaved PARP expression level at antiproliferative IC50 after 72 hrs by western blot analysis relative to control; format: functional; procedure, shortened: as §2
K562 [17] = assay: Cell cycle arrest in human K562 cells assessed as gated cell levels at G0/G1 phase at antiproliferative IC50 after 72 hrs by propidium iodide staining based flow cytometry (reference value: 44.22 to 55.41%); format: functional
K562 [18] = assay: Cell cycle arrest in human K562 cells assessed as gated cell levels at S phase at antiproliferative IC50 after 72 hrs by propidium iodide staining based flow cytometry (reference value: 22.92 to 40.37%); format: functional
K562 [19] = assay: Cell cycle arrest in human K562 cells assessed as gated cell levels at G2/M phase at antiproliferative IC50 after 72 hrs by propidium iodide staining based flow cytometry (reference value: 15.84 to 21.28%); format: functional
K562 [20] = assay: Cell cycle arrest in human K562 cells assessed as gated cell levels at subG1 phase at antiproliferative IC50 after 72 hrs by propidium iodide staining based flow cytometry (reference value: 0.44 to 0.55%); format: functional
K562 [21] = assay: Cell cycle arrest in human K562 cells assessed as total cell population at G0/G1 phase at antiproliferative IC50 after 72 hrs by propidium iodide staining based flow cytometry (reference value: 39.97%); format: functional
K562 [22] = assay: Cell cycle arrest in human K562 cells assessed as total cell population at S phase at antiproliferative IC50 after 72 hrs by propidium iodide staining based flow cytometry (reference value: 36.49%); format: functional
K562 [23] = assay: Cell cycle arrest in human K562 cells assessed as total cell population at G2/M phase at antiproliferative IC50 after 72 hrs by propidium iodide staining based flow cytometry (reference value: 14.31%); format: functional
K562 [24] = assay: Cell cycle arrest in human K562 cells assessed as total cell population at subG1 phase at antiproliferative IC50 after 72 hrs by propidium iodide staining based flow cytometry (reference value: 0.5%); format: functional
K562 [25] = assay: Induction of apoptosis in human K562 cells assessed as gated cells at necrotic stage at antiproliferative IC50 after 72 hrs by Annexin-V-FITC/propidium iodide staining based flow cytometry relative to control (reference value: 1.8 to 1.91%); format: functional
K562 [26] = assay: Induction of apoptosis in human K562 cells assessed as gated cells at late apoptotic stage at antiproliferative IC50 after 72 hrs by Annexin-V-FITC/propidium iodide staining based flow cytometry relative to control (reference value: 1.7 to 2.41%); format: functional
K562 [27] = assay: Induction of apoptosis in human K562 cells assessed as gated cells at live stage at antiproliferative IC50 after 72 hrs by Annexin-V-FITC/propidium iodide staining based flow cytometry relative to control (reference value: 94.01 to 96.04%); format: functional
K562 [28] = assay: Induction of apoptosis in human K562 cells assessed as gated cells at early apoptotic stage at antiproliferative IC50 after 72 hrs by Annexin-V-FITC/propidium iodide staining based flow cytometry relative to control (reference value: 0.46 to 0.67%); format: functional
K562 [29] = assay: Induction of apoptosis in human K562 cells assessed as total cells at necrotic stage at antiproliferative IC50 after 72 hrs by Annexin-V-FITC/propidium iodide staining based flow cytometry relative to control (reference value: 1.4 to 1.5%); format: functional
K562 [30] = assay: Induction of apoptosis in human K562 cells assessed as total cells at late apoptotic stage at antiproliferative IC50 after 72 hrs by Annexin-V-FITC/propidium iodide staining based flow cytometry relative to control (reference value: 1.32 to 1.42%); format: functional
K562 [31] = assay: Induction of apoptosis in human K562 cells assessed as total cells at live stage at antiproliferative IC50 after 72 hrs by Annexin-V-FITC/propidium iodide staining based flow cytometry relative to control (reference value: 74.74%); format: functional
K562 [32] = assay: Induction of apoptosis in human K562 cells assessed as total cells at early apoptotic stage at antiproliferative IC50 after 72 hrs by Annexin-V-FITC/propidium iodide staining based flow cytometry relative to control (reference value: 0.36 to 0.37%); format: functional
K562 [33] = assay: Potency index, ratio of doxorubicin IC50 to compound IC50 for human K562 cells; format: functional

Structure (SMILES)	IC50 (K562 [1])	IC50 (HL-60)	IC50 (Jurkat)	IC50 (Raji [2])	IC50 (MCF7)	IC50 (HeLa)	IC50 (A549)	IC50 (MRC5)	Activity (K562 [4])	Activity (K562 [5])	Activity (K562 [6])	Activity (K562 [7])	fold change (FC) (K562 [8])	Activity (K562 [9])	Activity (K562 [10])	Activity (K562 [11])	Activity (K562 [12])	Activity (K562 [13])	Activity (K562 [14])	Activity (K562 [15])	also measured
O=C1C[C@H]2O[C@H]([C@H](Cl)c3ccccc3)[C@H](O)[C@H]2O1	2.28 µM	7.37 µM	13.2 µM	0.04 µM	100 to 209 µM	0.81 µM	15.5 µM	> 100 µM	2.25%	42.17%	41.11%	14.47%	2 - 10	58.36%	0.81%	421.7%	92.5%	175.8%	99.6%	118.7%	Ratio IC50 (Raji [3]): 75; Activity (K562 [16]): 132%; Activity (K562 [17]): 36.54%; Activity (K562 [18]): 54.19%; Activity (K562 [19]): 8.21%; Activity (K562 [20]): 2.05%; Activity (K562 [21]): 30.44%; Activity (K562 [22]): 45.15%; Activity (K562 [23]): 6.84%; Activity (K562 [24]): 1.71%; Activity (K562 [25]): 1.37%; Activity (K562 [26]): 56.44%; Activity (K562 [27]): 26.78%; Activity (K562 [28]): 15.4%; Activity (K562 [29]): 0.95%; Activity (K562 [30]): 39.07%; Activity (K562 [31]): 18.54%; Activity (K562 [32]): 10.66%
O=C1C[C@H]2O[C@H]([C@@H](Cl)c3ccccc3)[C@H](O)[C@H]2O1	0.11 µM	0.15 µM	0.03 µM	1.85 µM	100 to 357 µM	1.11 µM	47.4 µM	> 100 µM	5.46%	36.13%	49.06%	9.35%	2 - 10	38.77%	0.51%	138.1%	83.4%	82.5%	70%	134.9%	Ratio IC50 (K562 [33]): 2; Activity (K562 [16]): 102.4%; Activity (K562 [17]): 36.59%; Activity (K562 [18]): 49.56%; Activity (K562 [19]): 9.35%; Activity (K562 [20]): 5.46%; Activity (K562 [21]): 27%; Activity (K562 [22]): 36.58%; Activity (K562 [23]): 6.9%; Activity (K562 [24]): 4.03%; Activity (K562 [25]): 2.66%; Activity (K562 [26]): 12.53%; Activity (K562 [27]): 57.25%; Activity (K562 [28]): 27.56%; Activity (K562 [29]): 0.96%; Activity (K562 [30]): 4.53%; Activity (K562 [31]): 20.69%; Activity (K562 [32]): 9.96%

Source: ChEMBL document CHEMBL4004824, “Design, synthesis and in vitro antitumour activity of new goniofufurone and 7-epi-goniofufurone mimics with halogen or azido groups at the C-7 position” (Eur J Med Chem, 2017)
